Measurements reported in ChEMBL document CHEMBL2413065, “Design and synthesis of bicyclic heterocycles as potent γ-secretase modulators” (Bioorg Med Chem Lett, 2013).
Activity calls are given as the source filed them. No cut-off for these calls is given here.

Experiments:
Gamma-secretase [1] = assay: Modulation of gamma-secretase (unknown origin) assessed as reduction of amyloid beta 42 level; format: protein-complex assay, Homo sapiens
hERG (KCNH2) = hERG (KCNH2) (Homo sapiens, UniProt Q12809); assay: Inhibition of human ERG at 3 uM by Patch-Xpress assay
Cytochrome P450 2D6 = Cytochrome P450 2D6 (Homo sapiens, UniProt P10635); assay: Inhibition of CYP2D6 (unknown origin)
Cytochrome P450 1A2 = molecular target: T1, Cytochrome P450 1A2 (Homo sapiens, UniProt P05177); assay: Inhibition of CYP1A2 (unknown origin)
T1 sequence (P05177 whole entry): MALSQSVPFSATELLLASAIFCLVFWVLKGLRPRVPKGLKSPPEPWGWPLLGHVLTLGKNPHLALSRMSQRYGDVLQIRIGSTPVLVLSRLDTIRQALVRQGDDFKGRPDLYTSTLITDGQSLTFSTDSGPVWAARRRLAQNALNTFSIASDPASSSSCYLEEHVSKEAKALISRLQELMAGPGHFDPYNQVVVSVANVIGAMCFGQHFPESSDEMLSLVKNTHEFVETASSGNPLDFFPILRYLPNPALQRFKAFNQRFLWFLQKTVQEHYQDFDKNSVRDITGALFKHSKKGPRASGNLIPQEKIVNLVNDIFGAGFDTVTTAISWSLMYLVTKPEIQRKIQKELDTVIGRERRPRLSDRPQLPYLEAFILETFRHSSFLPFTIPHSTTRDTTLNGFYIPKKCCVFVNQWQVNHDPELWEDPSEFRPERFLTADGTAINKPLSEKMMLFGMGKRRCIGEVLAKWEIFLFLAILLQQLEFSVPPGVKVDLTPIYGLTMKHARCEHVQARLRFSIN

Cytochrome P450 3A4 = Cytochrome P450 3A4 (Homo sapiens, UniProt P08684); assay: Inhibition of CYP3A4 (unknown origin)
Cytochrome P450 2C19 = Cytochrome P450 2C19 (Homo sapiens, UniProt P33261); assay: Inhibition of CYP2C19 (unknown origin)
Cytochrome P450 2C9 = Cytochrome P450 2C9 (Homo sapiens, UniProt P11712); assay: Inhibition of CYP2C9 (unknown origin)
[2] = Drug metabolism in human liver microsomes at 1 uM after 15 mins; format: ADME, Microsome; conditions: read-out: Drug metabolism
How it was run: (§1)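 Compound at 1 μM was incubated with human or mouse liver microsomes for 15 min. The value is the % of compound metabolized.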

[3] = Drug metabolism in mouse liver microsomes at 1 uM after 15 mins; format: ADME, Microsome; conditions: read-out: Drug metabolism; how it was run: as §1
[4] = molecular target: Voltage-gated inwardly rectifying potassium channel KCNH2 (Homo sapiens, UniProt Q12809); assay: Binding affinity to human ERG
Mus musculus [5] = assay: Antialzheimer activity in mouse assessed as reduction of amyloid beta-42 level at 30 mg/kg, po after 4 hrs by ELISA; format: functional
How it was run: (§2)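 Mice dosed orally at 30 mg/kg, n = 6. Brain Aβ peptides were measured by ELISA 4 h after dosing. Values are given as % change versus untreated animals.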

[6] = Ratio of drug level in brain to plasma in mouse at 30 mg/kg, po after 4 hrs; format: ADME, organism-based; design: dose 30 mg/kg, route oral; conditions: read-out: BPR
How it was run: (§3)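 Mice received 30 mg/kg orally. Plasma and brain were sampled at 4 h and analysed for compound by a qualified research LC-MS/MS method. The brain/plasma ratio was calculated from the two concentrations.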

[7] = Plasma concentration in mouse at 30 mg/kg, po after 4 hrs; format: ADME, organism-based; design: dose 30 mg/kg, route oral; how it was run: as §3
[8] = Drug level in mouse brain at 30 mg/kg, po after 4 hrs; format: ADME, organism-based; design: dose 30 mg/kg, route oral; conditions: read-out: Drug uptake; how it was run: as §3
Mus musculus [9] = assay: Effect in mouse assessed as increase of amyloid beta 38 level at 30 mg/kg, po after 4 hrs by ELISA
[10] = Fraction unbound in human plasma; format: ADME, cell-free
How it was run: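 Unbound fraction in human plasma, determined as binding to human plasma proteins.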

[11] = Fraction unbound in rat brain; format: ADME, tissue-based
How it was run: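 Unbound fraction in rat brain tissue, expressed as %.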

Mus musculus [12] = assay: Antialzheimer activity in mouse assessed as reduction of total amyloid beta level at 30 mg/kg, po after 4 hrs by ELISA; format: functional; how it was run: as §2
[13] = Plasma concentration in dog at 20 mg/kg, po after 8 hrs; format: ADME, organism-based, Canis lupus familiaris; design: dose 20 mg/kg, route oral
How it was run: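 Dogs received 20 mg/kg orally. Plasma compound concentration was measured at 8 h and reported in ng/mL and μM.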

Canis familiaris [14] = assay: Hepatotoxicity in dog assessed as effect on bilirubin and alanine transaminase level at 20 mg/kg, po; format: toxicity, organism-based, Canis lupus familiaris; design: dose 20 mg/kg, route oral; conditions: in vivo
Canis familiaris [15] = assay: Antialzheimer activity in dog assessed as increase of amyloid beta 38 level in cerebrospinal fluid at 20 mg/kg, po after 8 hrs by ELISA; format: functional, Canis lupus familiaris
How it was run: (§4)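 Dogs received 20 mg/kg orally. CSF Aβ42 and Aβ38 were measured 8 h after dosing and expressed as % change.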

Canis familiaris [16] = assay: Antialzheimer activity in dog assessed as reduction of amyloid beta 42 level in cerebrospinal fluid at 20 mg/kg, po after 8 hrs by ELISA; format: functional; conditions: Canis lupus familiaris; how it was run: as §4
Gamma-secretase [17] = assay: Modulation of gamma-secretase (unknown origin); format: protein-complex assay, Homo sapiens

Cytochrome P450 2C19, sequence (P33261 whole entry): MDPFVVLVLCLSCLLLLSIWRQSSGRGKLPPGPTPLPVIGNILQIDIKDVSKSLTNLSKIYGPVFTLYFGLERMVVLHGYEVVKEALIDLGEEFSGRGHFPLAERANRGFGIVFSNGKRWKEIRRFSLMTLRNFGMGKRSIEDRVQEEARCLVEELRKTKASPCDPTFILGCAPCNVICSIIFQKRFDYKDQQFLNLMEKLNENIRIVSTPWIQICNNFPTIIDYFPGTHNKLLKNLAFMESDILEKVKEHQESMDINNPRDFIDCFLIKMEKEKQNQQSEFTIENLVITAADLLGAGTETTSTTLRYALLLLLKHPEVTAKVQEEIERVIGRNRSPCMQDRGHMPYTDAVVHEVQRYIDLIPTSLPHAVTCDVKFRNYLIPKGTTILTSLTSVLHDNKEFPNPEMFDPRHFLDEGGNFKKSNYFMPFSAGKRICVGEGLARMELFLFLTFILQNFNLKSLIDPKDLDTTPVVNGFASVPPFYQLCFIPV
Cytochrome P450 3A4, sequence (P08684 whole entry): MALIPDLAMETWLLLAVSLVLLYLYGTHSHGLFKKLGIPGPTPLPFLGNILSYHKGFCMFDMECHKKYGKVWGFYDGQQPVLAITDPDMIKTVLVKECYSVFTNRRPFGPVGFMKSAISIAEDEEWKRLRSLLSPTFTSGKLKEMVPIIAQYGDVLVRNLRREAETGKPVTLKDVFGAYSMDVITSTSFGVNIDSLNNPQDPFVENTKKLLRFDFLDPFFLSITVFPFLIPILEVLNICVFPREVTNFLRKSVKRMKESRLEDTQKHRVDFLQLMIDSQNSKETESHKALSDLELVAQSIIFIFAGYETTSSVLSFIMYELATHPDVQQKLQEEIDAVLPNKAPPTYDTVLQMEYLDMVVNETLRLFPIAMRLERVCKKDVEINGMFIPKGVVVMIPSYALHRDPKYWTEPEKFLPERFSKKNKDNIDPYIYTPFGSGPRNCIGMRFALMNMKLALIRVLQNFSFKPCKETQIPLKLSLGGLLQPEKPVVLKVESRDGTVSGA
Voltage-gated inwardly rectifying potassium channel KCNH2, sequence (Q12809 whole entry): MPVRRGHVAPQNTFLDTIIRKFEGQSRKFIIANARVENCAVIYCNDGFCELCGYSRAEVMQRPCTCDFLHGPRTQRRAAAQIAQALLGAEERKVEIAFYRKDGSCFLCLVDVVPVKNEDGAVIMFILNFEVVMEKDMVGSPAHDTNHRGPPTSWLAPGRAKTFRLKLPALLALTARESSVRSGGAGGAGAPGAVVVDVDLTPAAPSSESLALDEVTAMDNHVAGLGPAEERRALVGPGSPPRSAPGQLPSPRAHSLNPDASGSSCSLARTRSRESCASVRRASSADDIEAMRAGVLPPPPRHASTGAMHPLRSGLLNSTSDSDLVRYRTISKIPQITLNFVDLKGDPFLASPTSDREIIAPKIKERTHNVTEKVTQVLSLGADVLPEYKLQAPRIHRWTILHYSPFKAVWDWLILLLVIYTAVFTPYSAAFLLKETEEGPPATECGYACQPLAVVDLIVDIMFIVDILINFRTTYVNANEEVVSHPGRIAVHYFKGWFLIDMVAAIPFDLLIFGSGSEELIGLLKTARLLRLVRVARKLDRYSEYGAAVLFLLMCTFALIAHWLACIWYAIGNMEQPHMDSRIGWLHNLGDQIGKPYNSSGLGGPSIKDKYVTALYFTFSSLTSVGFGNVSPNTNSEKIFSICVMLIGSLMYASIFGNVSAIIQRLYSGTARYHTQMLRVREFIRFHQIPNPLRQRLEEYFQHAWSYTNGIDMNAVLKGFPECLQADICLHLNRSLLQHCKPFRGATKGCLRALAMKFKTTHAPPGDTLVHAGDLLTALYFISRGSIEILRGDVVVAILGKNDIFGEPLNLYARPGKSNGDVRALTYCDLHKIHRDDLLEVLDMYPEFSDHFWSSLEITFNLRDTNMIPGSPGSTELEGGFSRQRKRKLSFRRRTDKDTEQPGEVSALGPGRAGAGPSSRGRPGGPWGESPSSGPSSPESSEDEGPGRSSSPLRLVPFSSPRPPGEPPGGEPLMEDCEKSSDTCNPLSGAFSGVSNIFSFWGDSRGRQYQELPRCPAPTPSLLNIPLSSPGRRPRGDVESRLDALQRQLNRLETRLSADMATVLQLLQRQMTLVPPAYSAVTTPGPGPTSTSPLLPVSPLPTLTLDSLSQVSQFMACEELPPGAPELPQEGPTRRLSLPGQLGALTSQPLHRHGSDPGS
hERG (KCNH2), sequence (Q12809 whole entry): as above
Cytochrome P450 2D6, sequence (P10635 whole entry): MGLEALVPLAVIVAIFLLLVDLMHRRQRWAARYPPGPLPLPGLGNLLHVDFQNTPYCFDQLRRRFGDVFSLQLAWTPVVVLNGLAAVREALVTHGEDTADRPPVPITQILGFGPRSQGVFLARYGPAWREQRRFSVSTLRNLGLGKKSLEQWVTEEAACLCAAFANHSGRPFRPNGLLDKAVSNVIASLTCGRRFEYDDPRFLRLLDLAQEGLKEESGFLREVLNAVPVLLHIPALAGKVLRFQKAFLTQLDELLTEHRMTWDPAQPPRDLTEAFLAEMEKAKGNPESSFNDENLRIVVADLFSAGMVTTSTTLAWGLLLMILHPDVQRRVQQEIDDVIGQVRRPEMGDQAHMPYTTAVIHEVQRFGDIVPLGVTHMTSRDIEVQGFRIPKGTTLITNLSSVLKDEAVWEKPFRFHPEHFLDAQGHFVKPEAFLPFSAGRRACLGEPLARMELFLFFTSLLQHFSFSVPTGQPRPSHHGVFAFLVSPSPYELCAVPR
Cytochrome P450 2C9, sequence (P11712 whole entry): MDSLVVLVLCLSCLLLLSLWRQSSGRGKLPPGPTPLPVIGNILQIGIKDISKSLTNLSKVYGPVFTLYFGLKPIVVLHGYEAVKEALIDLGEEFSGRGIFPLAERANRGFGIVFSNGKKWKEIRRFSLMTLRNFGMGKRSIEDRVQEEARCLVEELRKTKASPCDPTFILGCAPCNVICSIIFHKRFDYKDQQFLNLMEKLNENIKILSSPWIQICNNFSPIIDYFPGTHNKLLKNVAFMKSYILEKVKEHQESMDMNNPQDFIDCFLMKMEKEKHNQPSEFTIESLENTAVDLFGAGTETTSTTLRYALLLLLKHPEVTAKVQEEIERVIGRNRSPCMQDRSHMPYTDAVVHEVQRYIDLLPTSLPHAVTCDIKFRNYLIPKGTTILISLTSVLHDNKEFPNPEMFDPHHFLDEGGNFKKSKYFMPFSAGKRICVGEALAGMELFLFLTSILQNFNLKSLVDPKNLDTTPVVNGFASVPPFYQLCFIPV

Structure (SMILES): COc1cc(-c2nc3n(n2)CCCC3c2ccc(F)cc2)ccc1-n1cnc(C)c1 (racemic)
- IC50 (Gamma-secretase [1]): 0.22 µM

Structure (SMILES): COc1cc(-c2nc3n(n2)CCCC3c2ccc(F)cc2C)ccc1-n1cnc(C)c1 (racemic)
- IC50 (Gamma-secretase [1]): 0.093 µM

Structure (SMILES): COc1cc(-c2nc3n(n2)CCO[C@H]3c2ccccc2C(F)(F)F)ccc1-n1cnc(C)c1
- inhibition at 3 µM (hERG (KCNH2)): 12%
- IC50 (Cytochrome P450 2D6): > 10 µM
- IC50 (Cytochrome P450 1A2): > 10 µM
- IC50 (Cytochrome P450 3A4): 1.1 µM
- IC50 (Cytochrome P450 2C19): 1.52 µM
- IC50 (Cytochrome P450 2C9): 8.43 µM
- metabolised at […], 1 µM [2]: 5%
- metabolised at […], 1 µM [3]: 6%
- IC50 [4]: > 10 µM
- inhibition in vivo at 30 mg/kg (Mus musculus [5]): 22%
- Kp at 4 h [6]: 0.93
- concentration at 4 h [7]: 3.6 µM
- concentration at 4 h [8]: 3.36 µM
- IC50 (Gamma-secretase [1]): 0.071 µM
- Increase % at 30 mg/kg (Mus musculus [9]): 17%

Structure (SMILES): COc1cc(-c2nnc(-c3ccc(F)cc3)[nH]2)ccc1-n1cnc(C)c1
- IC50 (Gamma-secretase [1]): 1.29 µM

Structure (SMILES): COc1cc(-c2nc3n(n2)CCC[C@H]3c2ccc(F)cc2C)ccc1-n1cnc(C)c1
- fraction unbound [10]: 0.027
- fraction unbound [11]: 0.0092
- inhibition at 3 µM (hERG (KCNH2)): 28%
- IC50 (Cytochrome P450 2D6): > 10 µM
- IC50 (Cytochrome P450 1A2): > 10 µM
- IC50 (Cytochrome P450 3A4): 6.94 µM
- IC50 (Cytochrome P450 2C19): 9.24 µM
- IC50 (Cytochrome P450 2C9): 5.66 µM
- metabolised at […], 1 µM [2]: 41%
- metabolised at […], 1 µM [3]: 9%
- inhibition (Mus musculus [12]): inactive
- IC50 [4]: 7.9 µM
- inhibition in vivo at 30 mg/kg (Mus musculus [5]): 49%
- Kp at 4 h [6]: 0.5
- concentration at 4 h [7]: 9.8 µM
- concentration at 4 h [8]: 4.8 µM
- IC50 (Gamma-secretase [1]): 0.04 µM
- Increase % at 30 mg/kg (Mus musculus [9]): 59%

Structure (SMILES): COc1cc(-c2nc(Cc3ccc(F)cc3)n(C)n2)ccc1-n1cnc(C)c1
- IC50 (Gamma-secretase [1]): 0.85 µM

Structure (SMILES): COc1cc(C(=O)N[C@@H](C)c2ccc(F)cc2)ccc1-n1cnc(C)c1
- IC50 (Gamma-secretase [1]): 2.6 µM

Structure (SMILES): COc1cc(-c2nc3n(n2)CCC[C@@H]3c2ccc(F)cc2C)ccc1-n1cnc(C)c1
- IC50 [4]: 0.794 µM
- IC50 (Gamma-secretase [1]): 0.447 µM

Structure (SMILES): COc1cc(-c2nc(-c3ccc(F)cc3)nn2C)ccc1-n1cnc(C)c1
- IC50 (Gamma-secretase [1]): 5.75 µM

Structure (SMILES): COc1nc(-c2nc3n(n2)CCC[C@H]3c2ccccc2C(F)(F)F)ccc1-n1cnc(C)c1
- concentration at 8 h [13]: 19 µM
- Activity (Canis familiaris [14]): Non-toxic
- Activity (Canis familiaris [15]): 28%
- inhibition in vivo at 20 mg/kg (Canis familiaris [16]): 50%
- fraction unbound [10]: 0.085
- fraction unbound [11]: 0.022
- IC50 (Cytochrome P450 2D6): > 10 µM
- IC50 (Cytochrome P450 3A4): > 10 µM
- IC50 (Cytochrome P450 2C19): > 10 µM
- IC50 (Cytochrome P450 2C9): 8.51 µM
- metabolised at […], 1 µM [2]: 10%
- metabolised at […], 1 µM [3]: 6%
- inhibition in vivo at 30 mg/kg (Mus musculus [5]): 62%
- Kp at 4 h [6]: 0.23
- concentration at 4 h [7]: 12.3 µM
- concentration at 4 h [8]: 2.8 µM
- IC50 (Gamma-secretase [1]): 0.028 µM
- Increase % at 30 mg/kg (Mus musculus [9]): 66%

Structure (SMILES): COc1cc(C(=O)NCc2cccc(-c3ccccc3)c2)ccc1-n1cnc(C)c1
- inhibition in vivo at 30 mg/kg (Mus musculus [12]): 3%
- inhibition in vivo at 30 mg/kg (Mus musculus [5]): 12%
- Kp at 4 h [6]: 0.22
- concentration at 4 h [7]: 11.9 µM
- concentration at 4 h [8]: 2.7 µM
- IC50 (Gamma-secretase [17]): 0.158 µM

Structure (SMILES): COc1cc(-c2nc(C)n(-c3ccc(F)cc3)n2)ccc1-n1cnc(C)c1
- IC50 (Gamma-secretase [1]): 0.77 µM

Structure (SMILES): COc1cc(-c2nc3n(n2)CCC[C@H]3c2ccccc2C(F)(F)F)ccc1-n1cnc(C)c1
- inhibition at 3 µM (hERG (KCNH2)): 11%
- metabolised at […], 1 µM [2]: 13%
- metabolised at […], 1 µM [3]: 7%
- IC50 [4]: > 10 µM
- inhibition in vivo at 30 mg/kg (Mus musculus [5]): 46%
- Kp at 4 h [6]: 1.29
- concentration at 4 h [7]: 9.7 µM
- concentration at 4 h [8]: 12.7 µM
- IC50 (Gamma-secretase [1]): 0.024 µM
- Increase % at 30 mg/kg (Mus musculus [9]): 44%

Structure (SMILES): COc1cc(-c2nc(-c3ccc(F)cc3)n(C)n2)ccc1-n1cnc(C)c1
- IC50 (Gamma-secretase [1]): 0.62 µM
